Data set [1] concerns Mus musculus. As to the kind of experiment: Toxicity in mice evaluated, after a single dose of compound containing 1.14 g/kg of iodinated form administered as 10 mL/kg solution; NT=No toxicity. In kind it is organism-based. The settings on record: in vivo, 1140 mg/kg. The gist of the method: (§1)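 Mice, 3 per dose group, received a single oral dose of the test agent as a mineral oil-in-water emulsion. Doses were 10, 20 or 40 mL/kg, about 1-, 2- and 4-fold the anticipated human dose of 114 mg I/mL. Emulsion vehicle alone at 40 mL/kg was the control. Clinical signs and mortality were checked several times on the dosing day, then daily for 7 days. Body weight was taken at 24 h and 1 week, and survivors were necropsied on day 7. Read-out was deaths over animals dosed.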

Data set [2] deals with Cricetinae gen. sp. As to the kind of experiment: Number of hamsters (male) with follicular cell necrosis over the total number of tested at 4.56 g/kg of compound in iodinated form administered orally; 0/3. In kind it is functional, Cricetulus griseus.
Data set [3] deals with Cricetinae gen. sp. As to the kind of experiment: Number of hamsters (male) with follicular cell dilation over the total number of tested at 4.56 g/kg of compound in iodinated form administered orally; 1/3. In kind it is functional, Cricetulus griseus.
Data set [4] deals with Cricetinae gen. sp. Briefly: Number of hamsters (male) with follicular cell mitotic figures above the control value, to that of total number of tested at 4.56 g/kg of compound in iodinated form administered orally; 1/3. Type of data set: functional, Cricetulus griseus.
For data set [5], the system named is Mus musculus. Briefly: Mortality observed in mouse tested for murine toxicity after a single dose of compound (8.49 g/kg) containing iodinated form (4.56 g/kg) of it, administered as 40 mL/kg solution; 0/3. Type of data set: functional. In short, it runs like this:
as §1

Data set [6] deals with Cricetinae gen. sp. As to the kind of experiment: Number of hamsters (female) with follicular cell mitotic figures above the control value, to that of total number of tested at 4.56 g/kg of compound in iodinated form administered orally; 1/3. Type of data set: functional, Cricetulus griseus.
The test system of data set [7] is Mus musculus. Briefly: Toxicity in mice evaluated, after a single dose of compound containing 2.28 g/kg of iodinated form administered as 20 ml/kg solution; NT=No toxicity. Particulars: in vivo, 2280 mg/kg. In kind it is organism-based. In short, it runs like this: as §1
The test system of data set [8] is Cricetinae gen. sp. Briefly: Number of hamsters (female) with follicular cell dilation over the total number of tested at 4.56 g/kg of compound in iodinated form administered orally; 1/3. Type of data set: functional, Cricetulus griseus.
For data set [9], the system named is Cricetinae gen. sp. Briefly: Number of hamsters (female) with follicular cell necrosis over the total number of tested at 4.56 g/kg of compound in iodinated form administered orally; 1/6. Type of data set: functional, Cricetulus griseus.
Data set [10] is filed under the species Rattus norvegicus. As to the kind of experiment: Percent of compound (40 uM) present in unmetabolized form in rats after incubation with microsomes for 60 min. The settings on record: Microsome. Type of data set: functional. In short, it runs like this: (§2)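 Substrate at 40 µM was incubated 60 min with male Sprague-Dawley rat or male golden Syrian hamster liver microsomes, in duplicate, with sampling at 0, 15, 30 and 60 min. Aliquots were zinc sulfate-quenched, propan-2-ol-extracted and run on isocratic reversed-phase C8 HPLC. Intact drug is expressed relative to 0 min control values.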

For data set [11], the species on record is Rattus norvegicus. Briefly: Compound (4 uM) was evaluated for the half-life period in rats after incubation with microsomes for 60 min. Type of data set: functional. Particulars: Microsome. The gist of the method: (§3)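 Liver microsomes from male Sprague-Dawley rat, male golden Syrian hamster or human, incubated with substrate at 4 µM. Duplicate incubates were sampled at 0, 15, 30 and 60 min, quenched with saturated zinc sulfate and extracted with propan-2-ol. Samples were analysed by isocratic reversed-phase C8 HPLC (65% i-PrOH/water, 0.1% TFA). Values were normalized to the 0 min control to derive half-life (n = 2).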

Data set [12] relates to Cricetinae gen. sp. As to the kind of experiment: Number of hamsters (male) with follicular cell dilation over the total number of tested at 4.56 g/kg of compound in iodinated form administered orally; 3/3. In kind it is functional, Cricetulus griseus.
Data set [13] concerns Cricetinae gen. sp. As to the kind of experiment: Number of hamsters (female) with follicular cell mitotic figures above the control value, to that of total number of tested at 4.56 g/kg of compound in iodinated form administered orally; 3/3. In kind it is functional, Cricetulus griseus.
In data set [14] the test system is Cricetinae gen. sp. As to the kind of experiment: Number of hamsters (female) with follicular cell necrosis over the total number of tested at 4.56 g/kg of compound in iodinated form administered orally; 0/3. Type of data set: functional, Cricetulus griseus.
For data set [15], the system named is Cricetinae gen. sp. Briefly: Number of hamsters (male) with follicular cell mitotic figures above the control value, to that of total number of tested at 4.56 g/kg of compound in iodinated form administered orally; 3/3. Type of data set: functional, Cricetulus griseus.
For data set [16], the species on record is Cricetulus griseus. As to the kind of experiment: Compound (4 uM) was evaluated for the half-life period in hamster after incubation with microsomes for 60 min. Particulars: Microsome. Type of data set: functional. The gist of the method: as §3
Data set [17] relates to Cricetinae gen. sp. Briefly: Number of hamsters (female) with follicular cell dilation over the total number of tested at 4.56 g/kg of compound in iodinated form administered orally; 3/3. In kind it is functional, Cricetulus griseus.
The test system of data set [18] is Cricetinae gen. sp. As to the kind of experiment: Number of hamsters (male) with follicular cell necrosis over the total number of tested at 4.56 g/kg of compound in iodinated form administered orally; 3/3. In kind it is functional, Cricetulus griseus.
For data set [19], the species on record is Cricetulus griseus. Briefly: Percent of compound (40 uM) present in unmetabolized form in hamsters after incubation with microsomes for 60 min. Particulars: Microsome. In kind it is functional. The gist of the method:
as §2

In data set [20] the test system is Mus musculus. As to the kind of experiment: Mortality observed in mouse tested for murine toxicity after a single dose of compound (7.00 g/kg) containing iodinated form (4.56 g/kg) of it, administered as 40 mL/kg solution; 0/3. Type of data set: functional. In short, it runs like this:
as §1

The next data set is filed under the species Homo sapiens. As to the kind of experiment: Compound (4 uM) was evaluated for the half-life period in humans after incubation with microsomes for 60 min. The settings on record: Microsome.
Data set [21] concerns Mus musculus. Briefly: Mortality observed in mouse tested for murine toxicity after a single dose of compound (6.26 g/kg) containing iodinated form (1.91 g/kg) of it, administered as 10 mL/kg solution; 1/3. In kind it is functional.
Data set [22] deals with Mus musculus. As to the kind of experiment: Mortality observed in mouse tested for murine toxicity after a single dose of compound (5.34 g/kg) containing iodinated form (1.63 g/kg) of it, administered as 10 mL/kg solution; 3/3. In kind it is functional.
Data set [23] concerns Mus musculus. Briefly: Mortality observed in mouse tested for murine toxicity after a single dose of compound (2.80 g/kg) containing iodinated form (0.853 g/kg) of it, administered as 10 mL/kg solution; 1/3. Type of data set: functional.
The test system of data set [24] is Mus musculus. As to the kind of experiment: Mortality observed in mouse tested for murine toxicity, 7 days after a single dose of compound containing 6.53 g/kg of iodinated form, administered as 40 mL/kg solution. In kind it is functional. The gist of the method:
as §1

Data set [25] deals with Mus musculus. Briefly: Mortality observed in mouse tested for murine toxicity, 7 days after a single dose of compound containing 3.27g/kg of iodinated form, administered as 20 ml/kg solution. Type of data set: functional. The gist of the method:
as §1

For data set [26], the system named is Mus musculus. As to the kind of experiment: Mortality observed in mouse tested for murine toxicity after a single dose of compound (12.5 g/kg) containing iodinated form (3.81 g/kg) of it, administered as 10 mL/kg solution; 3/3. In kind it is functional.
Data set [27] concerns Cricetinae gen. sp. As to the kind of experiment: Number of hamsters (male) with follicular cell necrosis over the total number of tested at 4.56 g/kg of compound in iodinated form administered orally; 0/5. In kind it is functional, Cricetulus griseus.
Data set [28] deals with Cricetinae gen. sp. Briefly: Number of hamsters (male) with follicular cell mitotic figures above the control value, to that of total number of tested at 4.56 g/kg of compound in iodinated form administered orally; 0/5. In kind it is functional, Cricetulus griseus.
For data set [29], the system named is Cricetinae gen. sp. Briefly: Number of hamsters (male) with follicular cell dilation over the total number of tested at 4.56 g/kg of compound in iodinated form administered orally; 0/5. Type of data set: functional, Cricetulus griseus.

SMILES strings stand for the structures.

Turning to `CCCCCCc1c(I)c(CCCCCC)c(I)c(CCCCCC)c1I`, the Toxicity result in the data set on Mus musculus [1] and in the data set on Mus musculus [7] was “Not toxic” each time. The Necrosis in the data set with Cricetinae gen. sp. [2] and in the data set with Cricetinae gen. sp. [9] was 0 each time. The Dilation in the data set with Cricetinae gen. sp. [3] amounted to 1; in the data set with Cricetinae gen. sp. [8] it was 0. Besides, the Mitotic figures in the data set on Cricetinae gen. sp. [4] stood at 1; in the data set on Cricetinae gen. sp. [6], 0. The Mortality in the data set on Mus musculus [5] is 0 number of descendants/number of tested.

`CCCCCCC(C)Oc1c(I)cc(I)cc1I` (configuration not stated): the Toxicity result in the data set on Mus musculus [1] and with Mus musculus [7] was “Not toxic” each time. The Intact in the data set filed under Rattus norvegicus [10] and in the data set listed under Cricetulus griseus [19] was 73% in each case. In addition, the T1/2 in the data set filed under Rattus norvegicus [11] worked out at 36 min; in the data set listed under Cricetulus griseus [16] it was 15 min; in the data set listed under Homo sapiens, 132 min. Also, the Dilation with Cricetinae gen. sp. [12] and with Cricetinae gen. sp. [17] was 3 each time. Further, the Mitotic figures in the data set with Cricetinae gen. sp. [13] and in the data set on Cricetinae gen. sp. [15] was 3 in each case. Also, the Necrosis with Cricetinae gen. sp. [14] worked out at 0; in the data set on Cricetinae gen. sp. [18], 2. Also, in the data set on Mus musculus [20], the Mortality is listed as 0 number of descendants/number of tested.

With `CCOC(=O)CCCCCCCCC(C)c1ccc(I)cc1` (configuration not stated) [IOPHENDYLATE], the Mortality in the data set on Mus musculus [21] is reported as 1 number of descendants/number of tested; in the data set on Mus musculus [22], 3 number of descendants/number of tested; in the data set with Mus musculus [23], 1 number of descendants/number of tested; in the data set with Mus musculus [24], 100%; in the data set on Mus musculus [25] it was 100%; with Mus musculus [26], 3 number of descendants/number of tested.

In turn, `CC(C)CCCCCc1c(I)c(CCCCCC(C)C)c(I)c(CCCCCC(C)C)c1I` returned a Necrosis in the data set on Cricetinae gen. sp. [27] of 0. The compound further registered a Mitotic figures in the data set on Cricetinae gen. sp. [28] of 0. Also, the Dilation in the data set with Cricetinae gen. sp. [29] was 0.

The values above are taken from ChEMBL document CHEMBL1133021, “1,3,5-Trialkyl-2,4,6-triiodobenzenes: novel X-ray contrast agents for gastrointestinal imaging” (J Med Chem, 2000).
